Data reported in ChEMBL document CHEMBL1124109, “Novel calcium antagonists. Synthesis and structure-activity relationship studies of benzothiazoline derivatives” (J Med Chem, 1988).
pIC50: −log10 of the molar value.

What was measured:
Cavia porcellus = species: Cavia porcellus; test: In vitro molar concentration required to block [Ca2+] -induced contraction of K+-depolarized taenia cecum of guinea pigs; assay type: functional; settings: Caecum
How it was run: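 Guinea pig taenia cecum washed with Ca2+-free high-K+ Krebs solution after equilibration. Compound applied 5 min before CaCl2 (3 × 10^-4 M). Contraction recorded isotonically.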

Mus musculus = species: Mus musculus; test: Effect on acute thrombic death induced by collagen in mice; assay type: functional; settings: read-out: ID50 (the source's name)
How it was run: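 Male ddY mice (20-30 g) given compound orally as 0.5% tragacanth suspension 3 h before rapid tail-vein injection (2 s) of collagen (type III, 3 mg/mL in acetic acid/Tris pH 7.4), about 30 mg/kg, set so […] within 3 min. Survival scored; % inhibition = (St - Sc)/(100 - Sc); ID50 in mg/kg po; n=8 treated, 12 control.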

Oryctolagus cuniculus [1] = species: Oryctolagus cuniculus; test: Electrophysiological effect in isolated rabbit hearts as molar concentration that prolongs the His bundle ventricular (H-V) conduction time by 10%; assay type: functional, Cardiac ventricle
Rattus norvegicus [2] = test: Hypotensive effect in Spontaneously hypertensive rats as maximum decrease in systolic blood pressure at 100 mg/kg, po dose; assay type: functional, Artery
How it was run: (§1)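 Male SHR, 300-400 g, conscious, 6-13 animals. Oral dosing as a 0.5% methylcellulose suspension. Systolic pressure by tail-cuff plethysmography at 0, 1, 3, 6, 9 and 24 h after dosing; heart rate from pulse over 4 s. Value is maximum SBP fall, mean ± SEM of six animals; Dunnett's test.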

Rattus norvegicus [3] = test: Hypotensive effect in Spontaneously hypertensive rats as maximum decrease in systolic blood pressure at 30 mg/kg, po dose; assay type: functional, Artery; how it was run: as §1
Rattus norvegicus [4] = test: Hypotensive effect in Spontaneously hypertensive rats as maximum decrease in systolic blood pressure at 10 mg/kg, po dose; assay type: functional, Artery; how it was run: as §1
Oryctolagus cuniculus [5] = species: Oryctolagus cuniculus; test: Electrophysiological effect in isolated rabbit hearts as molar concentration that prolongs the atrio-His bundle (A-H) conduction time by 30%; assay type: functional
[6] = Ratio between EC10 and EC30 in isolated rabbit hearts in His bundle ventricular intervals; assay type: functional

| Compound | pIC50 (Cavia porcellus) | other results |
| --- | --- | --- |
| COc1ccc(OCCCCN2CCC(C(=O)c3ccc(F)cc3)CC2)c(C2Sc3ccccc3N2C=O)c1 (configuration not stated) | 5.32 |  |
| COc1ccc(OCCCCCCN(C)C2CCCCC2)c(C2Sc3ccccc3N2C(C)=O)c1 (configuration not stated) | 5.38 |  |
| COc1ccc(OCCCCCN(C)C2CCCCC2)c(C2Sc3ccccc3N2C=O)c1 (configuration not stated) | 5.57 |  |
| CC(=O)N1c2ccccc2SC1c1cc(Cl)ccc1OCCCN(C)C (configuration not stated) | 5.42 |  |
| COc1ccc(OCCCN(C)CCc2cc(OC)c(OC)c(OC)c2)c(C2Sc3ccccc3N2C(C)=O)c1 (configuration not stated) | 6.11 |  |
| COc1ccc(OCCCCCN2CCC(C(=O)c3ccccc3)CC2)c(C2Sc3ccccc3N2C(C)=O)c1 (configuration not stated) | 4.77 |  |
| COc1cccc(C2Sc3ccccc3N2C(C)=O)c1OCCCCN(C)C1CCCCC1 (configuration not stated) | 5.06 |  |
| COc1ccc(OCCCCCN(C)CCc2ccc(OC)c(OC)c2OC)c(C2Sc3ccccc3N2C(C)=O)c1 (configuration not stated) | 5.10 |  |
| CCC(=O)N1c2ccccc2SC1c1cc(OC)ccc1OCCCCCN(C)C1CCCCC1 (configuration not stated) | 5.15 |  |
| COc1ccc(OCCCCN(C)CC(C)c2ccc(OC)c(OC)c2)c(C2Sc3ccccc3N2C(C)=O)c1 (configuration not stated) | 5.80 |  |
| COC(=O)C1=C(C)NC(C)=C(C(=O)OC)C1c1ccccc1[N+](=O)[O-] [NIFEDIPINE] |  | ED50 (Mus musculus): > 30 mg/kg |
| CC(=O)N1CCSC1c1cc([N+](=O)[O-])ccc1OCCCN(C)C (configuration not stated) | 5.39 |  |
| CC(=O)N1c2ccccc2SC1c1ccc(OCCCN(C)C)cc1 (configuration not stated) | 5.26 |  |
| CC(=O)N1CCSC1c1ccccc1OCCN(C)C (configuration not stated) | < 4.00 |  |
| CN(CCCOc1ccccc1C1Sc2ccccc2N1C=O)C1CCCCC1 (configuration not stated) | 5.40 |  |
| COc1ccc(OCCCN(C)C2CCCCC2)c(C2Sc3ccccc3N2C(C)=O)c1 (configuration not stated) | 5.38 |  |
| CC(=O)N1c2ccccc2SC1c1cccc(OCCCN(C)C)c1 (configuration not stated) | 4.96 |  |
| COc1ccc(OCCCN(C)CCc2ccc(OC)c(OC)c2)c(C2Sc3ccccc3N2C(C)=O)c1 (configuration not stated) | 6.11 |  |
| CCC(=O)N1c2ccccc2SC1c1cc(OC)ccc1OCCCCN1CCC(C(=O)c2ccccc2)CC1 (configuration not stated) | 5.00 |  |
| COc1ccc(OCCCCN(C)CCc2ccc(OC)c(OC)c2OC)c(C2Sc3ccccc3N2C(C)=O)c1 (configuration not stated) | 6.47 |  |
| COc1ccc(OCCCCCCN2CCN(CCc3ccc(OC)c(OC)c3)CC2)c(C2Sc3ccccc3N2C(C)=O)c1 (configuration not stated) | 4.96 |  |
| CC(=O)N1c2ccccc2SC1c1cc(Cl)ccc1OCCCCN1CCC(C(=O)c2ccccc2)CC1 (configuration not stated) | 4.89 |  |

| Compound | pIC50 (Cavia porcellus) | other results |
| --- | --- | --- |
| CC(=O)N1c2ccccc2SC1c1cc([N+](=O)[O-])ccc1OCCCCN(C)C1CCCCC1 (configuration not stated) | 5.27 |  |
| COc1ccc(OCCCCN2CCC(C(=O)c3ccccc3)CC2)c(C2Sc3ccccc3N2C(C)=O)c1 (configuration not stated) | 5.85 |  |
| CCC(=O)N1c2ccccc2SC1c1cc(OC)ccc1OCCCCN1CCN(CCc2cc(OC)c(OC)c(OC)c2)CC1 (configuration not stated) | 5.92 |  |
| CC(=O)N1CCSC1c1ccc(OCCN(C)C)cc1 (configuration not stated) | < 4.00 |  |
| COc1ccc(OCCCCN2CCN(CCc3cc(OC)c(OC)c(OC)c3)CC2)c(C2Sc3ccccc3N2C=O)c1 (configuration not stated) | 5.59 |  |
| CC(=O)N1c2ccccc2SC1c1cc([N+](=O)[O-])ccc1OCCCN(C)C (configuration not stated) | 5.21 |  |
| CC(=O)N1c2ccccc2SC1c1cc([N+](=O)[O-])ccc1OCCCCN1CCC(C(=O)c2ccccc2)CC1 (configuration not stated) | 5.32 |  |
| COc1ccc(OCCCN(C)CCc2ccc(OC)c(OC)c2OC)c(C2Sc3ccccc3N2C(C)=O)c1 (configuration not stated) | 5.70 |  |
| COc1ccc(OCCCCN2CCC(C(=O)c3ccc(F)cc3)CC2)c(C2Sc3ccccc3N2C(C)=O)c1 (configuration not stated) | 5.80 |  |
| COc1ccc(OCCCCN(C)CCc2ccc(OC)c(OC)c2)c(C2Sc3ccccc3N2C(C)=O)c1 (configuration not stated) | 6.18 |  |
| CC(=O)N1c2ccccc2SC1c1ccccc1OCCN(C)C (configuration not stated) | 4.77 |  |
| COc1ccc(OCCCN(C)C)c(C2Sc3ccccc3N2C(C)=O)c1 (configuration not stated) | 5.80 |  |
| CCN(CCCCOc1ccc(OC)cc1C1Sc2ccccc2N1C(C)=O)CCc1cc(OC)c(OC)c(OC)c1 (configuration not stated) | 6.00 |  |
| COc1ccc(OCCCCCN(C)C2CCCCC2)c(C2Sc3ccccc3N2C(C)=O)c1 (configuration not stated) | 5.92 |  |
| COc1cc(CCN2CCN(CCCCOc3ccc(Cl)cc3C3Sc4ccccc4N3C(C)=O)CC2)cc(OC)c1OC (configuration not stated) | 5.64 |  |
| CC(=O)N1c2ccccc2SC1c1ccccc1OCCCN(C)C (configuration not stated) | 5.00 |  |
| COc1ccc(OCCCCNCCc2cc(OC)c(OC)c(OC)c2)c(C2Sc3ccccc3N2C(C)=O)c1 (configuration not stated) | 5.19 |  |
| CC(=O)N1c2ccccc2SC1c1ccc(OCCN(C)C)cc1 (configuration not stated) | 4.44 |  |
| COc1ccc(OCCCCN(C)CCCc2ccc(OC)c(OC)c2OC)c(C2Sc3ccccc3N2C(C)=O)c1 (configuration not stated) | 5.92 |  |
| CNCCCCOc1ccc(OC)cc1C1Sc2ccccc2N1C(C)=O (configuration not stated) | 5.70 |  |
| COc1ccc(OCCCN2CCN(CCc3ccc(OC)c(OC)c3)CC2)c(C2Sc3ccccc3N2C(C)=O)c1 (configuration not stated) | 5.52 |  |
| COc1ccc(OCCCCN2CCN(CCc3cc(OC)c(OC)c(OC)c3)CC2)c(C2Sc3ccccc3N2C(C)=O)c1 (configuration not stated) | 6.33 |  |

| Compound | pIC50 (Cavia porcellus) | other results |
| --- | --- | --- |
| COc1ccc(OCCCCN2CCC(C(=O)c3ccc(Cl)cc3)CC2)c(C2Sc3ccccc3N2C(C)=O)c1 (configuration not stated) | 5.06 |  |
| COc1ccc(OCCCCN)c(C2Sc3ccccc3N2C(C)=O)c1 (configuration not stated) | < 4.00 |  |
| CC(=O)N1c2ccccc2SC1c1ccc(OCCCN(C)C2CCCCC2)cc1 (configuration not stated) | 5.36 |  |
| CCC(=O)N1c2ccccc2SC1c1ccccc1OCCCN(C)C1CCCCC1 (configuration not stated) | 5.49 |  |
| COC(=O)C1=C(C)NC(C)=C(C(=O)OCCN(C)Cc2ccccc2)C1c1cccc([N+](=O)[O-])c1 (configuration not stated) [NICARDIPINE] |  | ED50 (Mus musculus): > 30 mg/kg |
| COc1ccc(OCCCN2CCC(C(=O)c3ccccc3)CC2)c(C2Sc3ccccc3N2C(C)=O)c1 (configuration not stated) | 4.96 |  |
| Clc1ccccc1CN1CCc2sccc2C1 [TICLOPIDINE] |  | ED50 (Mus musculus): 260 mg/kg |
| COc1ccc(OCCCCN(CCc2cc(OC)c(OC)c(OC)c2)C2CC2)c(C2Sc3ccccc3N2C(C)=O)c1 (configuration not stated) | 5.92 |  |
| COc1ccc(OCCCCN2CCN(CCc3ccc(OC)c(OC)c3)CC2)c(C2Sc3ccccc3N2C(C)=O)c1 (configuration not stated) | 6.19 |  |
| COc1ccc(OCCCCN(C)CCc2cc(OC)c(OC)c(OC)c2)c(C2Sc3ccccc3N2C(C)=O)c1 (configuration not stated) | 6.89 | ED50 (Mus musculus): 12 mg/kg; EC10 (Oryctolagus cuniculus [1]): 0.2 µM; Decrease of SBP (Rattus norvegicus [2]): 87.5 mmHg; Decrease of SBP (Rattus norvegicus [3]): 48.3 mmHg |
| COc1ccc(OCCCCCN(C)CCc2ccc(OC)c(OC)c2)c(C2Sc3ccccc3N2C(C)=O)c1 (configuration not stated) | 5.89 |  |
| CC(=O)N1c2ccccc2SC1c1ccccc1OCCCN(C)C1CCCCC1 (configuration not stated) | 5.77 |  |
| COc1ccc(OCCCCN(CCc2cc(OC)c(OC)c(OC)c2)C(C)C)c(C2Sc3ccccc3N2C(C)=O)c1 (configuration not stated) | 6.89 |  |
| COc1ccc(OCCCCN(C)C2CCCCC2)c(C2Sc3ccccc3N2C(C)=O)c1 (configuration not stated) | 5.40 |  |
| COc1ccc(OCCCCN2CCC(C(=O)c3ccccc3)CC2)c(C2SCCN2C(C)=O)c1 (configuration not stated) | 3.39 |  |
| COc1ccc(OCCCCCN(C)CCc2cc(OC)c(OC)c(OC)c2)c(C2Sc3ccccc3N2C(C)=O)c1 (configuration not stated) | 5.89 |  |
| COc1ccc(OCCCCCN2CCN(CCc3ccc(OC)c(OC)c3)CC2)c(C2Sc3ccccc3N2C(C)=O)c1 (configuration not stated) | 6.09 |  |
| COc1cccc(C2Sc3ccccc3N2C(C)=O)c1OCCCN(C)C (configuration not stated) | 4.89 |  |
| COc1ccc(CCN(C)CCCC(C#N)(c2ccc(OC)c(OC)c2)C(C)C)cc1OC (configuration not stated) [VERAPAMIL] | 7.00 | ED50 (Mus musculus): > 30 mg/kg; Decrease of SBP (Rattus norvegicus [4]): 24.2 mmHg; Decrease of SBP (Rattus norvegicus [3]): 83.3 mmHg |
| COc1ccc([C@@H]2Sc3ccccc3N(CCN(C)C)C(=O)[C@@H]2OC(C)=O)cc1 [DILTIAZEM] | 6.77 | ED50 (Mus musculus): > 30 mg/kg; EC30 (Oryctolagus cuniculus [5]): 0.44 µM; EC10 (Oryctolagus cuniculus [1]): 2.6 µM; Decrease of SBP (Rattus norvegicus [2]): 44.2 mmHg; Decrease of SBP (Rattus norvegicus [3]): 22.5 mmHg; Ratio [6]: 6.5 |
